Source: ChEMBL document CHEMBL1123290, “Synthesis, antimalarial activity, and quantitative structure-activity relationships of tebuquine and a series of related 5-[(7-chloro-4-quinolinyl)amino]-3-[(alkylamino)methyl] [1,1'-biphenyl]-2-ols and N omega-oxides” (1986)

Assays:
Format in all cases: functional
Plasmodium berghei [1] = assay: Change in mean survival time for control (average 6.2 days) versus treated mice (Mus musculus) after 320 mg/kg subcutaneous dose
Mus musculus [2] = assay: Antimalarial activity, administered as a single subcutaneous dose of 80 mg/kg, 72 hrs post infection measured as number of mice (Mus musculus) surviving at 60 days post infection
In short: (§1)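 Mice were infected with a normal drug-sensitive Plasmodium berghei strain. At 72 h postinfection each received one subcutaneous dose of compound dissolved or suspended in peanut oil, in five-mouse groups per dose. The read-out was the number of mice alive at 60 days postinfection, which were scored as cured.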

Plasmodium berghei [3] = assay: Change in mean survival time of Plasmodium berghei infected mice (Mus musculus) on 1.25 mg/kg subcutaneous dose
Plasmodium berghei [4] = assay: Antimalarial activity in primary screen
Plasmodium berghei [5] = assay: Change in mean survival time in control (average 6.2 days) versus treated mice (Mus musculus) after 80 mg/kg subcutaneous dose
Plasmodium berghei [6] = assay: Change in mean survival time for control (average 6.2 days) versus treated mice (Mus musculus) after 160 mg/kg subcutaneous dose
Plasmodium berghei [7] = assay: Difference in mean survival time of Plasmodium berghei infected mice (Mus musculus) after 10 mg/kg subcutaneous dose
Plasmodium berghei [8] = assay: Change in mean survival time of Plasmodium berghei infected mice (Mus musculus) after […] subcutaneous dose
Plasmodium berghei [9] = assay: Antimalarial activity as 60-day survivors in Plasmodium berghei infected mice (Mus musculus) after single 160mg/kg subcutaneous dose 72 hr post infection; in short: as §1
Plasmodium berghei [10] = assay: Change in mean survival time of Plasmodium berghei infected mice (Mus musculus) after 5 mg/kg subcutaneous dose
Plasmodium berghei [11] = assay: Antimalarial activity as 60-day survivors in infected mice (Mus musculus) after single 320mg/kg subcutaneous dose 72 hr post infection; in short: as §1
Mus musculus [12] = assay: Antimalarial activity, administered as a single subcutaneous dose of 640 mg/kg, 72 hrs post infection measured as number of mice (Mus musculus) surviving at 60 days post infection; in short: as §1
Plasmodium berghei [13] = assay: (§2) Change in mean survival time for control (average 6.2 days) versus treated mice (Mus musculus) 72 hrs after […] subcutaneous dose
Plasmodium berghei [14] = assay: Change in mean survival time for control (average 6.2 days) versus treated mice (Mus musculus) after 40 mg/kg subcutaneous dose
Plasmodium berghei [15] = assay: Change in mean survival time for control (average 6.2 days) versus treated mice (Mus musculus) after 20 mg/kg subcutaneous dose
Plasmodium berghei [16] = assay: Change in mean survival time for control (average 6.2 days) versus treated mice (Mus musculus) 72 hrs after 640 mg/kg subcutaneous dose
Plasmodium berghei [17] = assay: Change in mean survival time for control (average 6.2 days) versus treated mice (Mus musculus) 72 hrs after 320 mg/kg subcutaneous dose
Plasmodium berghei [18] = assay: Antimalarial activity as 60-day survivors in infected mice (Mus musculus) after single 20 mg/kg subcutaneous dose 72hr post infection; in short: as §1
Plasmodium berghei [19] = assay: Change in mean survival time for control (average 6.2 days) versus treated mice (Mus musculus) 72 hrs after 160 mg/kg subcutaneous dose
Plasmodium berghei [20] = assay: Change in mean survival time for control (average 6.2 days) versus treated mice (Mus musculus) 72 hrs after […] subcutaneous dose
Plasmodium berghei [21] = assay: Difference in mean survival time in mice (Mus musculus) (control = 6.2 days) after single 40mg/kg subcutaneous dose 72hr post infection
Plasmodium berghei [22] = assay: Change in mean survival time for control (average 6.2 days) versus treated mice (Mus musculus) 72 hrs after 5 mg/kg subcutaneous dose
Mus musculus [23] = assay: Antimalarial activity of compound administered as a single subcutaneous dose of 10mg/kg, 72 hrs post infection measured as number of mice (Mus musculus) surviving at 60 days post infection; in short: as §1
Mus musculus [24] = assay: Antimalarial activity, administered as a single subcutaneous dose of 40 mg/kg, 72 hrs post infection measured as number of mice (Mus musculus) surviving at 60 days post infection; in short: as §1
Plasmodium berghei [25] = assay: as §2; remark: listed apart in the source
Plasmodium berghei [26] = assay: Change in mean survival time for control (average of 6.2 days) versus treated mice (Mus musculus) 72 hrs after 80 mg/kg subcutaneous dose
Plasmodium berghei [27] = assay: Change in mean survival time for control (average 6.2 days) versus treated mice (Mus musculus) 72 hrs after 20 mg/kg subcutaneous dose
Plasmodium berghei [28] = assay: Change in mean survival time for control (average 6.2 days) versus treated mice (Mus musculus) 72 hrs after 10 mg/kg subcutaneous dose

CCN(CC)Cc1cc(Nc2cc[n+]([O-])c3cc(Cl)ccc23)cc(-c2ccc(SC)cc2)c1O
Delta MST (Plasmodium berghei [1]): 18.6 days | No. of mice cured (Mus musculus [2]): 1 | Delta MST (Plasmodium berghei [3]): 0.1 days | ED30 (Plasmodium berghei [4]): 158 mg/kg | Delta MST (Plasmodium berghei [5]): 9.4 days | Delta MST (Plasmodium berghei [6]): 19.9 days | Delta MST (Plasmodium berghei [7]): 2.1 days | Delta MST (Plasmodium berghei [8]): 0.5 days | No. of mice cured (Plasmodium berghei [9]): 1 | Delta MST (Plasmodium berghei [10]): 1.5 days | No. of mice cured (Plasmodium berghei [11]): 4 | No. of mice cured (Mus musculus [12]): 2 | Delta MST (Plasmodium berghei [13]): 27.3 days | Delta MST (Plasmodium berghei [14]): 10.3 days | Delta MST (Plasmodium berghei [15]): 6.5 days

CC(C)(C)NCc1cc(Nc2ccnc3cc(Cl)ccc23)cc(-c2ccc(F)cc2)c1O
Delta MST (Plasmodium berghei [16]): 14.4 days | Delta MST (Plasmodium berghei [17]): 16.6 days | No. of mice cured (Mus musculus [2]): 1 | No. of mice cured (Plasmodium berghei [18]): 1 | Delta MST (Plasmodium berghei [19]): 11.9 days | Delta MST (Plasmodium berghei [20]): 7.5 days | No. of mice cured (Plasmodium berghei [9]): 1 | Delta MST (Plasmodium berghei [21]): 15.2 days | Delta MST (Plasmodium berghei [22]): 8.9 days | No. of mice cured (Mus musculus [23]): 1 | No. of mice cured (Mus musculus [24]): 3 | Delta MST (Plasmodium berghei [25]): 1.7 days | Delta MST (Plasmodium berghei [26]): 12.4 days | Delta MST (Plasmodium berghei [27]): 18 days | Delta MST (Plasmodium berghei [28]): 16.5 days

CCN(CC)Cc1cc(Nc2cc[n+]([O-])c3cc(Cl)ccc23)cc(-c2ccccc2F)c1O
Delta MST (Plasmodium berghei [1]): 31.9 days | Delta MST (Plasmodium berghei [3]): -0.1 days | ED30 (Plasmodium berghei [4]): 48.4 mg/kg | Delta MST (Plasmodium berghei [5]): 15.6 days | Delta MST (Plasmodium berghei [6]): 20.1 days | Delta MST (Plasmodium berghei [7]): 6.1 days | Delta MST (Plasmodium berghei [8]): -0.1 days | No. of mice cured (Plasmodium berghei [9]): 3 | Delta MST (Plasmodium berghei [10]): 1.5 days | No. of mice cured (Plasmodium berghei [11]): 2 | No. of mice cured (Mus musculus [12]): 4 | Delta MST (Plasmodium berghei [13]): 35.6 days | No. of mice cured (Mus musculus [24]): 1 | Delta MST (Plasmodium berghei [14]): 17.1 days | Delta MST (Plasmodium berghei [15]): 12.2 days

CC(C)(C)NCc1cc(Nc2cc[n+]([O-])c3cc(Cl)ccc23)cc(-c2ccccc2)c1O
Delta MST (Plasmodium berghei [1]): 14.5 days | No. of mice cured (Mus musculus [2]): 1 | Delta MST (Plasmodium berghei [3]): -0.3 days | No. of mice cured (Plasmodium berghei [18]): 1 | Delta MST (Plasmodium berghei [5]): 15.5 days | Delta MST (Plasmodium berghei [6]): 23.2 days | Delta MST (Plasmodium berghei [7]): 12.5 days | Delta MST (Plasmodium berghei [8]): -0.1 days | No. of mice cured (Plasmodium berghei [9]): 2 | Delta MST (Plasmodium berghei [10]): 4.5 days | No. of mice cured (Plasmodium berghei [11]): 3 | No. of mice cured (Mus musculus [12]): 3 | Delta MST (Plasmodium berghei [13]): 14 days | No. of mice cured (Mus musculus [24]): 1 | Delta MST (Plasmodium berghei [14]): 21 days | Delta MST (Plasmodium berghei [15]): 21 days

CCN(CC)Cc1cc(Nc2ccnc3cc(Cl)ccc23)cc(-c2ccccc2)c1O
No. of mice cured (Mus musculus [2]): 5 | No. of mice cured (Plasmodium berghei [18]): 5 | ED30 (Plasmodium berghei [4]): 10.4 mg/kg | Delta MST (Plasmodium berghei [20]): 0.3 days | No. of mice cured (Plasmodium berghei [9]): 5 | No. of mice cured (Plasmodium berghei [11]): 5 | Delta MST (Plasmodium berghei [22]): 0.7 days | No. of mice cured (Mus musculus [23]): 2 | No. of mice cured (Mus musculus [12]): 5 | No. of mice cured (Mus musculus [24]): 5 | Delta MST (Plasmodium berghei [25]): 0.3 days | Delta MST (Plasmodium berghei [28]): 11.9 days

CCN(CC)Cc1cc(Nc2cc[n+]([O-])c3cc(Cl)ccc23)cc(-c2cccc(Cl)c2)c1O
Delta MST (Plasmodium berghei [1]): 21.9 days | No. of mice cured (Mus musculus [2]): 2 | Delta MST (Plasmodium berghei [3]): 0.3 days | ED30 (Plasmodium berghei [4]): 27.4 mg/kg | Delta MST (Plasmodium berghei [5]): 25.6 days | Delta MST (Plasmodium berghei [6]): 28.9 days | Delta MST (Plasmodium berghei [7]): 9.7 days | Delta MST (Plasmodium berghei [8]): 0.7 days | No. of mice cured (Plasmodium berghei [9]): 4 | Delta MST (Plasmodium berghei [10]): 2.1 days | No. of mice cured (Plasmodium berghei [11]): 4 | No. of mice cured (Mus musculus [12]): 3 | Delta MST (Plasmodium berghei [13]): 16.4 days | No. of mice cured (Mus musculus [24]): 2 | Delta MST (Plasmodium berghei [14]): 25.9 days | Delta MST (Plasmodium berghei [15]): 16.5 days

CC(C)(C)NCc1cc(Nc2ccnc3cc(Cl)ccc23)cc(-c2ccc(C(F)(F)F)cc2)c1O
Delta MST (Plasmodium berghei [16]): 11.7 days | Delta MST (Plasmodium berghei [17]): 12.1 days | Delta MST (Plasmodium berghei [19]): 9.1 days | Delta MST (Plasmodium berghei [20]): 3.4 days | Delta MST (Plasmodium berghei [21]): 14.9 days | Delta MST (Plasmodium berghei [22]): 11.8 days | No. of mice cured (Mus musculus [23]): 1 | No. of mice cured (Mus musculus [12]): 3 | No. of mice cured (Mus musculus [24]): 2 | Delta MST (Plasmodium berghei [25]): 0.2 days | Delta MST (Plasmodium berghei [26]): 10.7 days | Delta MST (Plasmodium berghei [27]): 21.2 days | Delta MST (Plasmodium berghei [28]): 10.4 days

CCN(CC)Cc1cc(Nc2ccnc3cc(Cl)ccc23)cc(-c2c(F)c(F)c(F)c(F)c2F)c1O
No. of mice cured (Mus musculus [2]): 5 | No. of mice cured (Plasmodium berghei [18]): 1 | Delta MST (Plasmodium berghei [19]): 47 days | ED30 (Plasmodium berghei [4]): 7.4 mg/kg | Delta MST (Plasmodium berghei [20]): 7.9 days | No. of mice cured (Plasmodium berghei [9]): 4 | Delta MST (Plasmodium berghei [21]): 20.5 days | No. of mice cured (Plasmodium berghei [11]): 5 | Delta MST (Plasmodium berghei [22]): 12.9 days | No. of mice cured (Mus musculus [23]): 2 | No. of mice cured (Mus musculus [12]): 5 | No. of mice cured (Mus musculus [24]): 4 | Delta MST (Plasmodium berghei [25]): 3.5 days | Delta MST (Plasmodium berghei [27]): 18.8 days | Delta MST (Plasmodium berghei [28]): 18.8 days

CCCCN(CCCC)Cc1cc(Nc2cc[n+]([O-])c3cc(Cl)ccc23)cc(-c2ccc(Cl)cc2)c1O
Delta MST (Plasmodium berghei [1]): 21.2 days | Delta MST (Plasmodium berghei [3]): 0.4 days | Delta MST (Plasmodium berghei [5]): 8 days | Delta MST (Plasmodium berghei [6]): 12 | Delta MST (Plasmodium berghei [7]): -0.2 days | Delta MST (Plasmodium berghei [8]): -0.2 days | Delta MST (Plasmodium berghei [10]): 0.4 days | No. of mice cured (Mus musculus [12]): 1 | Delta MST (Plasmodium berghei [13]): 31.7 days | Delta MST (Plasmodium berghei [25]): 0.4 days | Delta MST (Plasmodium berghei [14]): 2.2 days | Delta MST (Plasmodium berghei [15]): 3.2 days

CCN(CC)Cc1cc(Nc2ccnc3cc(Cl)ccc23)cc(-c2ccc(Cl)cc2)c1O [TEBAQUINE]
Delta MST (Plasmodium berghei [16]): 11.9 days | Delta MST (Plasmodium berghei [17]): 11.2 days | No. of mice cured (Mus musculus [2]): 5 | No. of mice cured (Plasmodium berghei [18]): 1 | Delta MST (Plasmodium berghei [19]): 11.9 days | Delta MST (Plasmodium berghei [20]): 0.1 days | No. of mice cured (Plasmodium berghei [9]): 4 | No. of mice cured (Plasmodium berghei [11]): 2 | Delta MST (Plasmodium berghei [22]): 20.7 days | No. of mice cured (Mus musculus [23]): 1 | No. of mice cured (Mus musculus [12]): 1 | No. of mice cured (Mus musculus [24]): 5 | Delta MST (Plasmodium berghei [25]): 0.1 days | Delta MST (Plasmodium berghei [27]): 33.7 days | Delta MST (Plasmodium berghei [28]): 30.2 days
